Measurements from different studies.
Target: Muscle, skeletal receptor tyrosine-protein kinase (MUSK, Homo sapiens, UniProt O15146)
Sequence (O15146 24-869, as in one of the studies): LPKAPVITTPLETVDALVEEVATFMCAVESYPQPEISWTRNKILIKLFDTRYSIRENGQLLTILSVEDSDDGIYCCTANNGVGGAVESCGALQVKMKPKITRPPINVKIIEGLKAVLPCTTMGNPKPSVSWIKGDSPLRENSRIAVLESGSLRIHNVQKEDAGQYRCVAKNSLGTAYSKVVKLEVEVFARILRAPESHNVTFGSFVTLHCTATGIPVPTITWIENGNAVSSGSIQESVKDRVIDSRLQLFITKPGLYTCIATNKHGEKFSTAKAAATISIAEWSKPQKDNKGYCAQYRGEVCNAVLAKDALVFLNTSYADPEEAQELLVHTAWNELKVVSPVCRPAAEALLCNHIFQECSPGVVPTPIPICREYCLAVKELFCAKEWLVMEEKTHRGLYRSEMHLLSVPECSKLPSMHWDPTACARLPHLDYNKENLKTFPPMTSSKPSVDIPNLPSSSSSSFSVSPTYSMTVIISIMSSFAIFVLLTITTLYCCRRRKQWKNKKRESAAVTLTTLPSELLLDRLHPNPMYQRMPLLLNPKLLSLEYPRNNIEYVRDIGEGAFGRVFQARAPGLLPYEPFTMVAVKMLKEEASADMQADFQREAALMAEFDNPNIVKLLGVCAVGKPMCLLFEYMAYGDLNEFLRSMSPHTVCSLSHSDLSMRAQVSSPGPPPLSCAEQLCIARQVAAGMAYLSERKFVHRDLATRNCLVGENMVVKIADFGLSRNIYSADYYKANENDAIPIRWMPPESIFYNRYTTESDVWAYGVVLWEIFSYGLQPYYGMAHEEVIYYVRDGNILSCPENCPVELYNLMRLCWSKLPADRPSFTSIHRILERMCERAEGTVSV

| SMILES | observed | action | technique | tested at | quantity | result |
| --- | --- | --- | --- | --- | --- | --- |
| C[C@@H]1CN(c2cc(-c3nn(C)c4ccc(OC5(C)CC5)cc34)ncn2)C[C@H](C)O1 | cell-free assay | – | competition with immobilised ligand | 1 µM | remaining binding | 92% |
| N#CCCc1ccc2c(c1)-c1[nH]c3ccc([N+](=O)[O-])cc3c1CC(=O)N2 | cell-free assay | – | – | 0.5 µM | remaining signal | 63% |
| CNC(=O)c1cc(Oc2ccc(NC(=O)Nc3ccc(Cl)c(C(F)(F)F)c3)cc2)ccn1 | enzyme activity | inhibitor | – | 0.3 µM | inhibition | 77% |
| CNC(=O)c1cc2c(Oc3ccc(NC(=O)C4(C(=O)Nc5ccc(F)cc5)CC4)cc3)ccnc2cc1OC | enzyme activity | inhibitor | radiometric | 1 µM | inhibition | 70% |
| O=C1NC(=O)c2cc(Nc3ccc(F)cc3)c(Nc3ccc(F)cc3)cc21 | cell-free assay | – | – | 0.5 µM | remaining signal | 90.2% |
| CN(C)C(=O)Cn1cc(-c2nc(C3(c4ccc(-c5cnc(N)nc5)cc4)CC3)no2)cn1 | cell-free assay | – | competition with immobilised ligand | 1 µM | remaining binding | 100% |
| COc1cc(Cl)c(C(=O)N[C@@H](CN[C@H]2CC[C@@H](N)CC2)Cc2ccc(C#N)cc2)cc1-c1ccc(CN[C@H](C)c2ccc(C)cc2)o1 | enzyme activity | inhibitor | – | 1 µM | remaining activity | 84% |
| Cc1ccc(NC(=O)c2ccc(C)c(C(F)(F)F)c2)cc1C#Cc1nn(C2CCC(O)CC2)c2ncnc(N)c12 (centres unmarked) | cell-free assay | – | – | 10 µM | remaining signal | 70% |
| CCC(=N\O)/C(C)=C/c1ccc(F)cc1 | cell-free assay | – | competition with immobilised ligand | 1 µM | remaining binding | 90% |
| CN1CC(Oc2cnc(C#N)cc2-c2ccn3nc(NC(=O)C4CC4)cc3c2)C1 | enzyme activity | inhibitor | – | 1 µM | inhibition | 6% |
| CCCS(=O)(=O)Nc1ccc(F)c(C(=O)c2c[nH]c3ncc(-c4ccc(Cl)cc4)cc23)c1F | enzyme activity | inhibitor | – | 1 µM | inhibition | < 10% |
| CCN(CC)CCNC(=O)c1c(C)[nH]c(/C=C2\C(=O)Nc3ccc(F)cc32)c1C | enzyme activity | inhibitor | – | 0.3 µM | inhibition | 98% |
| O=C(O)[C@@H]1[C@@H](Cn2nnc3ccccc3c2=O)CC[C@H]1C(=O)c1ccc(OCCC2CCOCC2)cc1 | cell-free assay | – | competition with immobilised ligand | 1 µM | remaining binding | 100% |
| Cc1sc(C(=O)NC2COC2)cc1-n1cc(NC(=O)Nc2c(F)cccc2Cl)cn1 | enzyme activity | inhibitor | – | 10 µM | remaining activity | 103% |
| CC(C)(C)c1nc(-c2cccc(NS(=O)(=O)c3c(F)cccc3F)c2F)c(-c2ccnc(N)n2)s1 | enzyme activity | inhibitor | radiometric | 1 µM | remaining activity | 113% |
| CCCOc1ccc(OC)c(F)c1C(=O)c1ccc(C(=O)N[C@@H]2CNC[C@H]2NC(=O)c2ccc3[nH]ncc3c2)cc1 | enzyme activity | inhibitor | – | 0.75 µM | remaining activity | 13% |
| c1ccc(N2CCN(Cc3nc4ccccc4[nH]3)CC2)nc1 | binding | – | competition with immobilised ligand | 1 µM | remaining binding | 100% |
